Experimental data from different studies.
Target: Serine/threonine-protein kinase PAK 6 (PAK6, Homo sapiens, UniProt Q9NQU5)

C[C@@H]1CCN(c2nccc(-c3cnn4ncccc34)n2)C1 — remaining binding (binding; 1 µM): 87%
N#CC1(c2ccccn2)CCN(Cc2cc(C(=O)N3CCCC3)c(=O)n3ccccc23)CC1 — remaining binding (cell-free assay, competition with immobilised ligand; 1 µM): 100%
Cc1cnn2ncc(-c3ccnc(N(C)C)n3)c2c1 — remaining binding (binding; 1 µM): 93%
COc1ncc2cc3ccccc3nc2c1C#N — remaining binding (cell-free assay, competition with immobilised ligand; 5 µM): 94%
O=C(NCCCN1CCOCC1)c1ccc(Nc2nccc(-c3cc4ccccc4s3)n2)cc1 — remaining binding (binding, competition with immobilised ligand; 1 µM): 90%
CCCCN(CCCC)C(=O)CN1C[C@@H](c2cc(OC)c3c(c2)OCO3)[C@H](C(=O)O)[C@H]1CC(C)(C)CCC — remaining binding (cell-free assay, competition with immobilised ligand; 1 µM): 100%
O=C(NCC1CCOCC1)c1n[nH]cc1NC(=O)c1c(F)cccc1F — remaining binding (binding, competition with immobilised ligand; 1 µM): 86%
C[C@H](c1ccnc(Nc2nc3ccc(-c4cc(N(C)C)ncn4)cc3[nH]2)c1)N1CCN(C(=O)CC(F)(F)F)CC1 — remaining binding (cell-free assay, competition with immobilised ligand; 0.1 µM): 100%
O=C(c1ccc(Nc2ncc(Cl)c(-c3ccc(Cl)s3)n2)cc1)N1CCC(N2CCCC2)CC1 — remaining binding (binding, competition with immobilised ligand; 1 µM): 52%
CO[C@@H](C)c1c(Nc2ccc([C@@H](N(C)C(=O)C3CCS(=O)(=O)CC3)C(F)(F)F)cc2)cnc2cc(Cl)nn12 — remaining binding (cell-free assay, competition with immobilised ligand; 1 µM): 100%
COc1ccnn2ncc(-c3ccnc(N(C)C)n3)c12 — remaining binding (binding; 1 µM): 97%
CNC(=O)Nc1ccc2c(c1)CC[C@@]21OC(=O)N(CC(=O)N(Cc2ccc(F)cc2)[C@@H](C)C(F)(F)F)C1=O — remaining binding (cell-free assay, competition with immobilised ligand; 1 µM): 91%
CN(C)c1nccc(-c2cnc3ncccn23)n1 — remaining binding (binding; 1 µM): 98%
FC(F)(F)Oc1cccc(-c2cnc3ccc(-c4ccncc4)nn23)c1 — remaining binding (cell-free assay, competition with immobilised ligand; 5 µM): 53%
C[C@@H](c1ccc(-n2cnc3c(N)ncnc32)cc1)N1CCc2nn(C)c(Cc3ccccc3)c2C1=O — remaining binding (binding, competition with immobilised ligand; 0.1 µM): 96%
Cc1cnc(Nc2ccc(C(=O)N3CCC(N4CCCC4)CC3)cc2)nc1-c1cc2ccccc2s1 — remaining binding (binding, competition with immobilised ligand; 1 µM): 63%
COc1cnc(Nc2cccc(S(N)(=O)=O)c2)nc1N1CCN(c2ccccc2)C(=O)C1 — remaining binding (binding, competition with immobilised ligand; 1 µM): 100%
CC1CCCN1c1nccc(-c2cnn3ncccc23)n1 (stereo not drawn) — remaining binding (binding; 1 µM): 100%
CC1=C(C#N)[C@@H](c2ccc3[nH]nc(C)c3c2)C(C#N)=C(c2ccc(Cl)cc2)N1 — remaining binding (cell-free assay, competition with immobilised ligand; 1 µM): 100%
CN(c1nccc(-c2cnn3ncccc23)n1)C1CC1 — remaining binding (binding; 1 µM): 100%
COc1cnc(Nc2cccc(S(N)(=O)=O)c2)nc1N1CCN(c2ccccc2)CC1 — remaining binding (binding, competition with immobilised ligand; 1 µM): 100%
